According to ChEMBL document CHEMBL1139946, “1-Aryl-4,6-dihydropyrazolo[4,3-d][1]benzazepin-5(1H)-ones: a new class of antiproliferative agents with selectivity for human leukemia and breast cancer cell lines” (Eur J Med Chem, 2007):

Legend:
K562 = assay: Antitumor activity against human K562 cells after 48 hrs by sulforhodamine B protein assay; format: functional; conditions: K562, 48 h
How it was run: (§1)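 Part of the NCI 60-cell-line screen. Compounds tested at five concentrations (10^-8 to 10^-4 M) with continuous exposure for 48 h. Cell growth read by sulforhodamine B protein assay, with percent growth from optical density of treated versus untreated control cultures. GI50 is the concentration giving 50% net growth inhibition.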

MDA-MB-435 = assay: Antitumor activity against human MDA-MB435 cells after 48 hrs by sulforhodamine B protein assay; format: functional; conditions: MDA-MB-435, 48 h; how it was run: as §1

In the case of COc1cccc2c1C(=O)c1c(O)c3c(c(O)c1C2=O)C[C@@](O)(C(=O)CO)C[C@@H]3O[C@H]1C[C@H](N)[C@H](O)[C@H](C)O1 [DOXORUBICIN], the GI50 (K562) is reported as 100 nM and the GI50 (MDA-MB-435) is reported as 200 nM.
